Laboratory results reported in article PMC5538152 (Pharmacognosy Magazine, 2017).

What was measured:
[1] = system: HT29 cells; assay: Nuclear morphology by Hoechst 33342/propidium iodide staining; format: cell-based, human; conditions: 8 μM, 48 h
Procedure, shortened: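 Overnight cultures (1 × 10^5 cells/ml) were given test compound at 8, 14 or 28 μM or 0.5% DMSO for 48 h at 37°C, 5% CO2. Cells were harvested, washed in cold PBS and incubated with Hoechst 33342 (10 μg/ml) for 7 min at 37°C. PI (2.5 μg/ml) was then added for 15 min in the dark at room temperature. Cells were dried on slides and nuclei examined by fluorescence microscopy at ×630.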

[2] = system: caspase 9 in HT29 cells; assay: Active caspase 9 by flow cytometry; format: cell-based, human; conditions: 72 h of treatment
Procedure, shortened: (§1)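 HT29 cells were seeded at 1 × 10^5 cells/ml overnight, then exposed to test compound at 8, 14 or 28 μM for 72 h (37°C, 5% CO2), with untreated cells in 0.5% DMSO as control. Harvested, PBS-washed cells were labelled 45 min at 37°C with FITC-IETD-FMK (caspase 8) or FITC-LEHD-FMK (caspase 9), then washed and read by flow cytometry in FL1. Means ± SD, ≥3 independent experiments.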

[3] = system: HT29 cells; assay: Cell cycle analysis; format: cell-based, human; conditions: 72 h; for Percentage of cells in G2-M phase (Dip G2): untreated 7.70%; for Percentage of cells in G0-G1 phase (Dip G1): untreated 65.54%
[4] = system: DLD-1 colon carcinoma cell line; conditions: read-out: IC50 against DLD-1; cited from earlier work
[5] = system: HT29 cells; assay: Cell morphology by phase contrast microscopy; format: cell-based, human; conditions: 8, 14, 28 μM; dose- and time-dependent
[6] = system: HeLa cervical carcinoma cell line; conditions: read-out: IC50 against HeLa; cited from earlier work
[7] = system: caspase 8 in HT29 cells; assay: Active caspase 8 by flow cytometry; format: cell-based, human; conditions: 72 h of treatment
Procedure, shortened: as §1

[8] = system: CCD-18Co normal human colon fibroblast cell line; assay: In vitro cytotoxicity assay; format: cell-based; conditions: 72 h
[9] = system: caspase 8 and caspase 9; conditions: cited from earlier work

Compound | Nuclear morphology [1] | Caspase 9 activation relative to untreated cells [2] | Percentage of cells in G2-M phase (Dip G2) ([3]; 8 μM) | Percentage of cells in G0-G1 phase (Dip G1) ([3]; 8 μM) | Percentage of cells in G2-M phase (Dip G2) ([3]; 14 μM) | Percentage of cells in G0-G1 phase (Dip G1) ([3]; 14 μM) | Percentage of cells in G2-M phase (Dip G2) ([3]; 28 μM) | Percentage of cells in G0-G1 phase (Dip G1) ([3]; 28 μM) | IC50 [4] | Cellular morphological changes [5] | IC50 [6] | Caspase 8 activation relative to untreated cells [7] | Toxicity to normal colon cells (words) ([8]; listed as Rutamarin) | Toxicity to normal colon cells (words) ([8]; listed as rutamarin) | IC50 ([8]; Homo sapiens, CCD-18Co, read-out: IC50 (μM), CCD-18Co, 72 h of incubation, SRB) | Caspase activation [9]
C=CC(C)(C)c1cc2cc3c(cc2oc1=O)OC(C(C)(C)OC(C)=O)C3 (stereo not shown) [Rutamarin (8), rutamarin] | chromatin condensation | 4 fold | 12.05% | 75.26% | 12.60% | 76.20% | 15.24% | 76.58% | 37.5 µM | apoptotic bodies, cell shrinkage, detachment, and rounding were observed | 50.7 µM | 15 fold | not toxic to CCD-18Co cells | exerted no damage against the normal cells | ≥ 100 µM | –
CCCC(=O)c1c(O)c(C/C=C(\C)CCC=C(C)C)c(O)c2c([C@@H](O)CC)cc(=O)oc12 [kayeassamin A] | – | – | – | – | – | – | – | – | – | – | – | – | – | – | – | activate caspase 8 more than caspase 9
